AI-2 QS mod: Vibrio harveyi AI-2 quorum sensing modulators, primary screen, JMH597 strain, luminescence/OD600 ratio. Vibrio harveyi JMH597 AI-2 luminescence/OD600 ratio, 9 h; stronger effect = lower value; strain lacks LuxN and CqsS sensors; 0 = neutral-control median. activity change, % at 7.5 µM. 300,000 compounds, 0.4% hits. AID 2094, 2009; in the data active = activity change below about -75%, passing the limit was not always enough; inconclusive = no clear call, values can overlap the other calls;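 also: luminescence divided by OD600 gain over 9 h not by final OD600 alone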
PHOSPHO1 inh: PubChem AID 1565; 290,000 compounds, 1.1% hits; inhibition, % at 13.3 µM; recombinant PHOSPHO1, absorbance phosphatase assay; in the data active = inhibition above about 60%
Target sequence (Q8TCT1 whole entry, looked up): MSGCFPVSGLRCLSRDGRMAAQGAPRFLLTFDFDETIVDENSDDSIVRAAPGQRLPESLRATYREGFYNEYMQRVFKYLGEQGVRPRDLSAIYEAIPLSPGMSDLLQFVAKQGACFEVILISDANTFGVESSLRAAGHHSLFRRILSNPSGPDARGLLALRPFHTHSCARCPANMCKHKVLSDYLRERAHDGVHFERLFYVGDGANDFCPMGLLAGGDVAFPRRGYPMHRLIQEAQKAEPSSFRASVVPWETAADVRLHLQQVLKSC
ALR inh: inhibitors of human ALR sulfhydryl oxidase, primary screen, biochemical, H2O2 detection, HRP-luminol luminescence, single point. FAD-linked sulfhydryl oxidase ALR (Homo sapiens), P55789. purified ALR, DTT oxidation. inhibition, % (no concentration beside the values). 290,000 compounds, 3.8% hits. AID 485317, 2010;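 active = mean replicate inhibition above about 79%, with every replicate also reaching it, limit read from the data; inconclusive = only one of the two criteria met; inactive = mean below limit and not every replicate reaching it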
Target sequence (P55789 whole entry, looked up): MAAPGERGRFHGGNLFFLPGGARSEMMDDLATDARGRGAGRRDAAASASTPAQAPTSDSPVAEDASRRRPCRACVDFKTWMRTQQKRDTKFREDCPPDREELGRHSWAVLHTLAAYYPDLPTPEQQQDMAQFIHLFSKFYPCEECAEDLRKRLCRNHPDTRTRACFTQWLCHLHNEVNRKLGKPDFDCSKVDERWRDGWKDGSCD
HCV core dimer: inhibitors of HCV core protein dimerization, primary screen, biochemical, TR-FRET, high-throughput; TR-FRET GST/Flag-core106 dimerization, 1536-well; inhibition, % at 5 µM; 300,000 compounds, 0.33% hits; AID 1899, 2009;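 active = inhibition above the mean of all tested compounds plus 3 SD, set per screening campaign, cut at about 45% in these data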
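test system = GST/Flag-tagged HCV core106 proteins | probe or stimulus = Eu donor and XL665 acceptor anti-tag antibodies | times = compound-protein-antibody incubation 4 h at 22.5 °C | signal = TR-FRET, excitation 340 nm, emission 617 and 671 nm | measure = percent inhibition of core106 dimerization signal | controls = wells lacking GST-core106 and wells with excess unlabelled core106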
HSF1 activator: HSF-1 activators, primary screen, NIH3T3-HGL cells, MG132 stress, luminescence, single point | NIH3T3-HGL HSF-1 luciferase reporter, 8 h; 100% = twice DMSO control signal | activation, % at 9 µM | 300,000 compounds, 1.7% hits | AID 504408, 2011;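 active = mean replicate activation of at least 50% with a set share of replicates each reaching 50%; inconclusive = only one of those two conditions met; inactive = mean below 50% and too few replicates reaching it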;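 also: 0% = median of the neutral control wells and 100% = twice that signal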
HSF1 inhib: HSF1 inhibitors in luciferase reporter cells, primary screen, cell-based, NIH3T3, luminescence | NIH3T3-HGL HSE-luciferase, MG132-induced, luminescence 8 h; stronger effect = lower value | activity change, negative = inhibition, % at 7.5 µM (by protocol) | 300,000 compounds, 0.77% hits | AID 2098, 2009;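 active = more than half of replicate wells show activity change below -50%, luminescence cut by over half; inconclusive = some wells, but at most half, below -50%; inactive = no replicate well below -50%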;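 also: luciferase reports HSF-1 transcriptional activity via heat shock element; 0% = median of DMSO wells and -100% = zero luminescence signal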
* = called active by the depositor; ? = inconclusive; . = not tested or not shown. Hits are enriched below; roughly 6.8% of the tested compounds scored in any of these assays.

SMILES	AI-2 QS mod	PHOSPHO1 inh	ALR inh	HCV core dimer	HSF1 activator	HSF1 inhib
Cc1ncc(CSCC(=O)Nc2cc(C(F)(F)F)ccc2Cl)c(CO)c1O	17	53	94*	-14	18	6
CC(C)N1CCC(NC(=O)Nc2ccc3c(c2)OCO3)CC1	22	21	-2	-2	17	2
O=C(NCCN1CCOCC1)c1ccc2c(c1)N(Cc1ccccc1F)C(=O)c1ccccc1S2	26	-15	-5	4	6	6
CN1CCSc2ccc(C(=O)NCc3ccccc3F)cc21	15	33	?	-7	-29	-12
Cn1cc([N+](=O)[O-])c(C(=O)Nc2ccc(Br)cn2)n1	29	42	-1	2	53*	60
CN(C)c1ccc(C(=S)N2CCOCC2)cc1Br	21	101*	-5	-8	2	-12
CCN(CCNC(=O)CCCn1nc(C)n2c(cc3sccc32)c1=O)c1ccccc1	-8	21	98*	9	74*	49
CC(O)CC(C(=O)NNc1ccccc1)C(=O)NNc1ccccc1 (configuration not stated)	11	-30	99*	-3	2	8
Cc1cc(NO)nc(-c2ccc(Br)cc2)n1	22	96*	19	-1	2	5
CCOc1ccc(NC(=S)/C(=C(\[O-])c2ccc(C)c([N+](=O)[O-])c2)[n+]2ccccc2)cc1	5	93*	-13	23	-10	-15
O=C(CCN1CCCCC1)NNC(=O)C12CC3CC(CC(C3)C1)C2	28	44	-2	8	5	-7
Cc1nc(-c2ccc(S(=O)(=O)N3CCCCCC3)cc2)cs1	27	5	-2	0	23	10
CCOc1nc(SC(C(C)=O)C(=O)Nc2ccccc2)nc(N(C)C)n1 (configuration not stated)	11	-9	19	4	56*	34
Oc1ccc(/C=N/N=C/c2ccc(O)cc2)cc1	23	23	96*	-4	-3	-2
Cc1ccsc1/C=N/Nc1nc2ccccc2s1	-1	11	.	-7	66*	36
CCCc1[nH]c2ccc(C(=O)OC)cc2c1CCC	4	-7	0	-9	8	9
Cn1c2ccccc2c2cc(C(=O)NNC(=O)CCl)sc21	4	23	35	3	12	4
O=C(O)c1cn(Cc2ccccc2Cl)c2ccc(S(=O)(=O)N3CCOCC3)cc2c1=O	18	32	-2	1	28	1
Cc1ccc(-n2ncc3c(NCc4cccnc4)ncnc32)cc1C	9	38	1	4	55*	37
N=C1C(c2nc(-c3ccc(Cl)cc3)cs2)=C(O)CN1NC(=O)c1ccc(O)cc1	22	11	.	23	-18	4
CCCCOc1ccc(-c2nc(=S)[nH][nH]2)cc1	-89*	80*	99*	0	5	3
CN(C)c1ccc(/C=N/NC(=O)CCCO)cc1	24	11	96*	-5	-7	-2
COc1ccccc1N1CCN(C(=O)c2ccc([N+](=O)[O-])s2)CC1	47	-21	-12	1	5	1
Cc1ccc2nc(Cl)c(/C=C/C(=O)c3ccco3)cc2c1	15	-8	97*	7	47	30
Cc1c(C(=O)O)nn(-c2cccc(C(F)(F)F)c2)c(=O)c1C#N	16	.	-26	3	19	0
SMILES	AI-2 QS mod	PHOSPHO1 inh	ALR inh	HCV core dimer	HSF1 activator	HSF1 inhib
Cc1ccc(NC(=O)c2cc(=O)[nH]c3ccccc23)cc1	13	20	-2	2	4	-5
Cc1c(C)c2ccc(OCC(=O)N(C)C3CCS(=O)(=O)C3)c(C)c2oc1=O (configuration not stated)	1	33	-3	-10	-6	1
CSc1ccc(Cl)c(C(=O)N(C)CC(=O)Nc2ccc(N3CCOCC3)cc2)c1	7	.	89*	1	-6	-5
CCOC(=O)C1=C(CC)OC(N)=C(C#N)C1c1ccc(OC)cc1OC (configuration not stated)	14	-7	-6	-2	1	11
S=c1[nH]nc2n1CCCN2	35	4	95*	1	4	-7
Cc1cc(C(=O)C(=O)N(C)C)c(C)n1-c1ccc(Cl)c(Cl)c1	15	7	-1	4	-9	1
CCCN(CCC)S(=O)(=O)c1ccc(NC(=O)c2cc(C(=O)OC)cc([N+](=O)[O-])c2)cc1	17	31	-16	3	-71	-61*
CCOC(=O)C1(Cc2ccccc2C)CCCN(C(=O)CCc2cccnc2)C1 (configuration not stated)	8	23	.	1	20	14
CCOc1ccc(NC(=O)CSc2nc3c(c(=O)n2C)SC(C)C3)cc1 (configuration not stated)	.	-4	98*	2	.	.
O=C1/C(=C/c2ccc([N+](=O)[O-])cc2)C=C(c2ccccc2)N1c1ccccc1	10	16	-5	3	35	17
O=C(O)CSc1nnc(-c2ccc(Cl)cc2)n1-c1ccccc1	27	4	86*	0	12	-3
O=C(N=C1SC2CS(=O)(=O)CC2N1Cc1ccccc1)C1CCCCC1 (configuration not stated)	2	26	0	4	-18	8
COc1cc(OC)c2c(c1)C(=O)c1cc(OC)cc(OC)c1C2=O	-5	107*	-3	-5	7	1
O=C1CCCCC1C(Nc1ccc(Cl)cc1)c1ccccc1 (configuration not stated)	3	17	98*	4	33	10
Cc1cccc(CN2CCC(C(=O)Nc3cccc(-c4cscn4)c3)CC2)n1	318	17	1	-5	82*	40
CC(=O)CCc1c(C)nc2ccc(C)cc2c1Cl	11	-30	43	-18	19	0
C=CCc1ccccc1OCC(=O)OCCNC(=O)c1cccnc1	23	71*	-1	1	6	-8
Cc1ccc2cc(CCl)c(Cl)nc2c1	12	34	98*	1	19	4

Screening data: PubChem, several laboratories
